In paper PMC4334733 (International journal of toxicology, 2015):
Several values for one entry are separate records, joined by “and”; a condition that tells them apart may be missing. Identical values can stand only once. Entries after “also recorded” stand apart in the source; their conditions may differ. Counter-ions that a name gives are not always drawn.

Experiments:
kidney gene expression = test: Toxicogenomics: microarray gene expression analysis of kidney; assay type: in vivo, mouse
Wistar rats = conditions: 600 mg/kg TDF for 5 weeks; cited from earlier work
Female BALB/c mice = test: 13-week daily oral toxicity study of TDF; assay type: in vivo, mouse; conditions: for Clinical Chemistry, Day 29 and Day 92: CHO cholesterol, TRI triglycerides
liver gene expression = test: Toxicogenomics: microarray gene expression analysis of liver; assay type: in vivo, mouse; conditions: 1000 mg/kg TDF for 91 days vs vehicle
Procedure, shortened: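 Female BALB/c mice received 1000 mg/kg by daily oral gavage for 91 days, or vehicle (50 mM trisodium citrate dihydrate), n=7 per group. They were killed on Day 92, 24 hr after the last dose. Total RNA from a 20–50 mg left liver lobe section was hybridized to Mouse Gene 1.0 ST arrays. Fold change versus vehicle was tested by t-test with Benjamini-Hochberg correction.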

rats = conditions: oral 100 mg/kg TDF for 8 weeks; cited from earlier work
[1] = assay type: in vivo, mouse
Procedure, shortened: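 Female BALB/c mice were gavaged daily (10 ml/kg) at 50, 500 or 1000 mg/kg; the vehicle was 50 mM trisodium citrate dihydrate. Tenofovir was quantified against 2.5–2000 ng/ml plasma standards using peak area ratio to indinavir and 1/y-weighted linear regression. Noncompartmental Cmax, Tmax and AUClast were derived.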

[2] = kidney, 1000 mg/kg TDF for 91 days vs vehicle, regulation Down, p<0.05, N=7
[3] = kidney, 1000 mg/kg TDF for 91 days vs vehicle, regulation Up, p<0.05, N=7

## CC(C)OC(=O)OCOP(=O)(CO[C@H](C)Cn1cnc2c(N)ncnc21)OCOC(=O)OC(C)C [TDF, Tenofovir disoproxil fumarate]
Kidney gene expression; 1000 mg/kg TDF vs vehicle, Day 92
  Fold change of gene expression in the kidney (all changes): less than 2 fold
Kidney gene expression; [2]
  Fold Change, Cyp4b1: 1.60 fold
  Fold Change, Polr3e: 1.87 fold
Kidney gene expression; [3]
  Fold Change, Gm10804 (predicted gene 10804): 1.65 fold
  Fold Change, Rorc (RAR-related orphan receptor gamma): 1.77 fold
Wistar rats
  Nephrotoxicity: nephrotoxicity was observed
Female BALB/c mice; TDF 0, 50, 500 or 1000 mg/kg po daily for 1, 28 or 91 days
  Survival: All animals survived until their scheduled sacrifice
Female BALB/c mice; TDF 50 mg/kg po daily
  Clinical Observations: Gasping (incidence): 0
  Clinical Observations: Hunched Posture (incidence): 0
  Clinical Observations: Hypoactivity (incidence): 0
  Clinical Observations: Ruffled Fur (incidence): 9 out of 35 and 9 of 35
  Mortality: 0
  Clinical Chemistry, Day 29 and Day 92: ^↓(CHO, TRI)
Female BALB/c mice; TDF 500 mg/kg po daily
  Clinical Observations: Gasping (incidence): 0
  Clinical Observations: Hunched Posture (incidence): 0
  Clinical Observations: Hypoactivity (incidence): 0
  Clinical Observations: Ruffled Fur (incidence): 9 out of 35 and 9 of 35
  Mortality: 0
  Clinical Chemistry, Day 29 and Day 92: ^↓(CHO, TRI)
Female BALB/c mice; TDF 1000 mg/kg po daily
  Clinical Observations: Gasping (incidence): two mice and 2 of 35
  Clinical Observations: Hunched Posture (incidence): one mouse and 1 of 35
  Clinical Observations: Hypoactivity (incidence): two mice and 2 of 35
  Clinical Observations: Ruffled Fur (incidence): 31 out of 35 and 31 of 35
  Histopathology: Liver (Days 29 and 92): Minimal/Mild Cytomegaly
  Mortality: 0
  Clinical Chemistry, Day 29 and Day 92: ^↓(CHO, TRI)
Female BALB/c mice; TDF 1000 mg/kg po daily, vs control
  Body Weight: significantly lower mean body weights; also recorded: ^↓(Days 36 and 43)
Female BALB/c mice; TDF 1000 mg/kg, Day 119 necropsy
  Liver cytomegaly after 4-week recovery: not present; also recorded: not observed
Female BALB/c mice; TDF 1000 mg/kg, study Days 29 and 92
  Decreases in cholesterol (CHO) and triglyceride (TRI) levels: 30–48%
Female BALB/c mice; TDF 1000 mg/kg/day for 28 days, necropsy Day 29
  Liver cytomegaly, minimal or mild (incidence): 7 of 10
Female BALB/c mice; TDF 1000 mg/kg/day for 91 days, necropsy Day 92
  Liver cytomegaly, minimal or mild (incidence): 6 of 15
Female BALB/c mice; any dose group
  Histopathologic changes in the kidneys: No histopathologic changes
Liver gene expression; down expressed, p<0.05, N=7
  Fold Change, Cml3 (camello-like 3): 2.08 fold
  Fold Change, Gm4952: 2.15 fold
  Fold Change, Gm15401: 2.44 fold
  Fold Change, Rgs16: 2.86 fold
  Fold Change, Serpinb1a: 2.70 fold
Liver gene expression; upward expressed, p<0.05, N=7
  Fold Change, Gria3: 3.34 fold
  Fold Change, Phlda3: 2.41 fold
  Fold Change, Rdh11: 2.09 fold
  Fold Change, Snord116: 2.15 fold
  Fold Change, Sult1e1: 4.39 fold
Liver gene expression; upward expressed, p<0.05, N=7, 1000 mg/kg
  Fold Change, Cdkn1a (cyclin-dependent kinase inhibitor 1A, P21): 3.7 fold and 3.70 fold
rats
  Renal toxicity: induced renal toxicity

## C[C@H](Cn1cnc2c(N)ncnc21)OCP(=O)(O)O [Tenofovir]
[1]; after 1000 mg/kg dose, human value ref 29
  Mouse AUC plasma level of tenofovir relative to healthy volunteers: approximately eight
[1]; plasma tenofovir, oral TDF 50-1000 mg/kg daily
  Accumulation between dosing Days 1 and 91 (Cmax or AUC): no evidence of accumulation
Female BALB/c mice; 50 or 500 mg/kg/day
  Liver cytomegaly: not present
